Screening results deposited in PubChem BioAssay by several laboratories.
In the library only some 3.6% were active in any assay of this set; here they are far more common.
GRIN3A LBD mod: modulators (binders) of human NR3A ligand-binding domain; AID 1259313; 2.5% of 340,000 active; Tm shift relative to glycine control, % at 25 µM; NR3A LBD differential scanning fluorimetry, Tm shift; 0% = protein alone, 100% = glycine-bound protein;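 active = melting temperature shift of at least 10% of the positive control shift, at one fixed dose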
ZTA DNA inh: blocks Epstein-Barr virus ZTA, an EBNA-1 counter-screen. P03206. ZTA-DNA binding, fluorescence polarization. inhibition, % at 11 µM. 0.15% of 320,000 active. AID 2234; in the data active = inhibition above about 33%
Target sequence (P03206 whole entry, looked up): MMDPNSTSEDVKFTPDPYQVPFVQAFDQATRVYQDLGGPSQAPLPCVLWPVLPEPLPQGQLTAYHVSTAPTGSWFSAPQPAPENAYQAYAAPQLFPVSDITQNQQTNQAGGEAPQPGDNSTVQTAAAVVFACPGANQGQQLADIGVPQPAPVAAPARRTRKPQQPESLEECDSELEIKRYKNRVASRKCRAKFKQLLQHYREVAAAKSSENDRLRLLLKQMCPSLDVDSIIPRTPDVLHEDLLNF
FGF22 binding: FGF22 (human) thermal shift binding. Q9HCT0. recombinant FGF22 thermal shift, SYPRO orange fluorescence; percent of sucrose octasulfate shift, DMSO zero. activity (Tm shift, normalised), % at 9.99 µM. 1.5% of 340,000 active. AID 651658;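 active = mean Tm shift, scaled 0 neutral to 100 positive control, at about 1.3% or above, every replicate too, limit read from the data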
Target sequence (Q9HCT0 whole entry, looked up): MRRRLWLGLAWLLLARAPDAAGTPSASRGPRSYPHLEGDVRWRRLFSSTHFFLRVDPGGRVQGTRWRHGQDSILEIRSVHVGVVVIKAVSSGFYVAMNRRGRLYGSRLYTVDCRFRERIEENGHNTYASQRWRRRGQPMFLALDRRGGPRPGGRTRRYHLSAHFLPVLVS
FID counter: displaces DNA intercalator in HCV helicase counter-screen. inhibition, % at 7.9 µM. DNA fluorescent intercalator displacement, fluorescence. AID 1845. 0.17% of 290,000 active; in the data active = inhibition above about 37%;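 note: 0% = vehicle and 100% = reference compound; higher means more ethidium bromide displaced from hairpin DNA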
EBNA-1 inhibitor: blocks EBNA-1 binding to DNA; EBNA-1 DNA binding, fluorescence polarization; AID 1950; inhibition, % at 14.8 µM; 0.34% of 300,000 active; in the data active = inhibition above about 28%
HCV NS3 hel inh: inhibitors of Hepatitis C virus NS3 helicase; AID 1800; 0.56% of 290,000 active; NS3 helicase DNA unwinding, Cy5 molecular beacon fluorescence; inhibition, % at 10.9 µM;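 active = inhibition above the mean of all tested compounds plus 3 SD, set per campaign, cut at about 35% in these data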;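 note: 0% = DMSO wells and 100% = thioflavine S control wells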
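Assay system: hepatitis C virus NS3 helicase domain fragment enzyme. Also added: annealed dual-labelled DNA beacon duplex, ATP-started. Timing: 1 h reaction at 25 °C, ATP-initiated. Technique: Cy5 fluorescence at 0 and 60 min, beacon hairpin quenching. Evaluation: % inhibition of unwinding. Replication: one well per compound.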
Active calls of the source: *; x = no result given.

SMILES | GRIN3A LBD mod | ZTA DNA inh | FGF22 binding | FID counter | EBNA-1 inhibitor | HCV NS3 hel inh
COc1ccc(/C=C/C(=O)Nc2ccc(C(C)=O)cc2)cc1S(=O)(=O)N1CCOCC1 | x | x | 0.1 | x | x | x
Cc1nc(-c2cccc(NC(=O)c3ccc(-n4nccc4C)cc3)c2)cs1 | 23.1* | -3.0 | 0.5 | x | x | x
NC(=O)C1CCN(C(=O)c2ccc3c(=O)n(Cc4ccco4)c(SCC(=O)c4ccc(F)cc4)nc3c2)CC1 | x | -8.5 | x | -2.7 | 12.9 | 3.4
COc1cc(/C=C/C(=O)OCC(=O)NCc2ccco2)ccc1OC(F)F | 14.1* | 7.6 | x | -19.9 | 9.0 | 1.9
Oc1ccccc1-c1nc(NCc2ccco2)c2ccccc2n1 | 13.8* | 10.4 | x | 7.9 | 0.7 | -10.8
COc1ccc(C2CC(c3ccncc3)=NN2c2ccc(S(N)(=O)=O)cc2)cc1 (stereo unspecified) | -2.6 | x | x | x | x | x
Cc1cccc(/C=N\NC(=O)c2ccc(Cl)cc2)c1O | 10.1* | 7.7 | 0.7 | -1.3 | 4.6 | 5.6
N#C/C(=C\c1ccc(OCc2ccccc2)cc1)C(N)=O | 11.6* | -2.5 | 1.0 | -2.7 | -10.0 | -0.8
C[C@H]1CN([C@@H](C)CO)S(=O)(=O)c2ccc(C#CC(C)(C)O)cc2O[C@@H]1CN(C)C(=O)CC1CC1 | x | x | 0.0 | x | x | x
O=C(O)CSc1ccc(Oc2ccc(SCC(=O)O)cc2)cc1 | 1.2 | 1.9 | 43.1* | -15.3 | 0.6 | 8.2
COc1ccc(-c2ccoc2)cc1[C@H]1[C@H]2C=CC[C@@H](C)[C@@H]2C(=O)N1Cc1ccccc1 | 14.3* | 4.6 | -0.1 | x | 7.7 | x
COc1cc2c(cc1NC(=O)c1cccnc1)oc1ccccc12 | 20.4* | 10.9 | x | -16.5 | 2.5 | -6.1
COc1cccc(NC(=O)CN2C(=O)C3(OCCCO3)c3ccccc32)c1 | 11.1* | 0.7 | 0.1 | -4.6 | 3.7 | 5.2
CS(=O)(=O)N1CCN(C(=O)Nc2ccccc2)CC1 | -1.1 | 2.0 | 43.0* | -1.5 | -12.8 | -1.2
Cc1c(-c2cccc(NC(=O)c3cccs3)c2)nc2ncccn12 | -0.1 | -9.8 | 0.8 | -10.4 | -11.4 | 2.3
COCC(=O)Nc1ccc2c(c1)[C@@H]1C[C@@H](CC(=O)NCc3cc(F)ccc3F)O[C@@H](CO)[C@@H]1O2 | x | x | -0.1 | x | x | x
CN1c2ccc(-c3cccc(C#N)c3)cc2[C@@H]2[C@@H](CCN2C(=O)Cc2ccccn2)[C@@H]1CO | x | x | -0.1 | x | x | x
CCC(=O)N1CC2(C1)[C@H](c1ccccc1)[C@@H](CO)N2CC1CCOCC1 | x | x | 0.3 | x | x | x
COc1ccc2c(CC(=O)OCC(=O)c3ccc(F)cc3)coc2c1 | 18.9* | 4.8 | x | -3.8 | 1.5 | 1.4
COc1cc(C2C(C#N)=C(N)Oc3n[nH]c(-c4cccnc4)c32)ccc1OCC(N)=O (stereo unspecified) | 0.8 | -7.3 | -0.1 | -1.5 | 2.2 | 6.2
COc1cc([N+](=O)[O-])c2ncsc2c1 | -2.2 | 9.7 | -0.2 | -1.8 | 3.4 | -7.7
COc1ccc(OC)c(NC(=O)CSc2ncccc2C(=O)O)c1 | 1.7 | -9.2 | x | -3.5 | -12.9 | 6.3
CCc1ccccc1NC(=O)c1cccc(NC(=O)/C=C/c2ccco2)c1 | -3.7 | 6.0 | x | -3.7 | 3.5 | 18.5
N=C1S/C(=C\c2ccc(-c3ccccc3C(=O)O)o2)C(=O)N1c1ccc2c(c1)OCO2 | 3.4 | x | 0.7 | -21.9 | x | 18.7
C/C(=N\Nc1ccc(S(=O)(=O)Nc2ccccc2)cc1[N+](=O)[O-])c1ccncc1 | x | 6.2 | -0.2 | 1.8 | 1.3 | -0.5
SMILES | GRIN3A LBD mod | ZTA DNA inh | FGF22 binding | FID counter | EBNA-1 inhibitor | HCV NS3 hel inh
Cc1noc(C)c1S(=O)(=O)Nc1ccc2c(c1)C(=O)N([C@@H](C)CO)C[C@H](C)[C@H](CN(C)Cc1ccc(Cl)c(Cl)c1)O2 | x | x | -0.4 | x | x | x
CC1=Nc2ccccc2/C1=C/c1sc(=O)n(CC(=O)N2CCCC2)c1O | -1.4 | -5.5 | x | -6.3 | -8.5 | 1.4
Cc1ccccc1NC(=O)c1cccc(N2C(=O)C3CCCCC3C2=O)c1 (stereo unspecified) | -0.3 | -30.4 | -0.3 | -19.6 | 1.3 | -1.8
CCc1cc2c(nc1CC)CCCN2S(=O)(=O)c1c(C)noc1C | x | x | 43.0* | x | x | x
Cc1ccc(CSc2nnc(C)c(=O)[nH]2)cc1 | 2.0 | -17.0 | 43.0* | -2.1 | -0.9 | -3.7
CCCCCCn1c(O)c(/C=C2\C=NN=C2c2ccccc2)sc1=S | 35.2* | -10.5 | x | -0.1 | 4.6 | 12.0
CC(C)c1onc(C(=O)NCCc2ccccc2)c1[N+](=O)[O-] | 4.1 | 8.8 | x | 1.1 | 1.7 | 1.7
OCC1(CCc2ccccc2)CCN(Cc2ccccc2Cl)CC1 | 1.9 | -0.1 | 0.0 | 7.0 | 2.7 | -15.1
CCCn1ncc(CN2CCC(C(=O)Nc3cccc(-c4cccc(F)c4)c3)CC2)c1C | 0.1 | -7.9 | 0.0 | 44.3* | -5.8 | -79.5
CC1=C(c2ccccc2)[N+](=O)C2(CCCCC2)N1[O-] | -1.3 | 3.9 | 43.0* | 0.6 | 5.8 | -2.5
COc1cc(C=NCc2ccccc2)ccc1O | x | x | 0.2 | x | x | x
N#C/C(=C\c1ccc(-c2ccc(F)cc2)o1)C(=O)Nc1nc(-c2cccs2)cs1 | 19.0* | -3.6 | -0.1 | -5.3 | -0.6 | 30.7
Cc1ccc(-n2nc(CC#N)c(C#N)c2N)cc1 | 0.6 | 1.5 | x | -2.8 | -9.3 | 4.5
Cc1nc2cc(NC(=O)C3COc4ccccc4O3)ccc2s1 (stereo unspecified) | 0.8 | 3.2 | 43.5* | -8.0 | -2.7 | 6.8
COc1ccc(Nc2cc(C(=O)NCCCN3CCOCC3)c3ccccc3n2)cc1 | 1.2 | 1.0 | -0.5 | 17.8 | -5.7 | -19.3
c1ccc(CN2CCC(Nc3nc(-c4ccccc4)nc4ccccc34)CC2)cc1 | 6.4 | 1.7 | x | 42.4* | 0.5 | -36.1
COc1ccc(CNC(=S)NCc2ccc(OC(C)C)cc2)cc1 | -2.9 | -31.6 | 43.2* | -9.3 | -1.6 | -27.0
C[C@H](CO)N1C[C@H](C)[C@@H](CN(C)C(=O)Nc2ccc(F)cc2)Oc2c(NS(=O)(=O)c3ccc(F)cc3)cccc2C1=O | x | x | 0.0 | x | x | x
Cc1noc(C)c1NC(=O)N[C@H]1CC[C@H](CCNC(=O)C2CCOCC2)O[C@@H]1CO | x | x | 0.0 | x | x | x
COc1ccc(NC(=O)c2ccc(NC(=O)c3cccnc3)cc2)cc1 | x | x | -0.2 | x | x | x
COc1ccc(-c2cc(C(=O)N(C)Cc3cccc(OC)c3OC)c3ccccc3n2)cc1OC | -6.3 | 2.3 | -0.2 | -41.4 | 1.6 | -14.4
O=C(Nc1ccccc1)Nc1nc(-c2ccc(F)c(F)c2)cs1 | 27.9* | 3.5 | x | -4.0 | -0.7 | 10.9
O=C(/C=C/c1ccc([N+](=O)[O-])cc1)c1cccnc1 | 23.5* | 2.4 | 0.2 | 7.0 | 0.0 | -13.1
